Test results taken from the M2OR odorant receptor database.

Assays:
Details in all cases: stereoisomer not certain
OR51E1 (Homo sapiens) = target: T1, OR51E1 (Homo sapiens) (UniProt Q8TCB6)
T1 sequence (whole entry): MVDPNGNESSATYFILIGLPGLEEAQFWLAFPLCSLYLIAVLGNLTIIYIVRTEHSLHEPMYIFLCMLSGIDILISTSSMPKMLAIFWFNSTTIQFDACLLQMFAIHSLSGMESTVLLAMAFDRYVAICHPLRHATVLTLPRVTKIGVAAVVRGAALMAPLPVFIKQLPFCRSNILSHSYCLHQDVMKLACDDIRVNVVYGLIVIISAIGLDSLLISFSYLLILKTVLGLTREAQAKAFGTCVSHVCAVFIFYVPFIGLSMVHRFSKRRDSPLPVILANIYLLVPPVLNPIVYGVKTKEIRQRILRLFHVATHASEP
Method in brief: (§1)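 Assay methods differ from source to source, frequently being transient luciferase assays in mammalian cell lines. For each receptor–molecule pair, the label responsive (active) applies when the original authors judged the measured signal statistically different from baseline, and non-responsive (inactive) applies otherwise.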

OR51E2 (Homo sapiens) = target: T2, OR51E2 (Homo sapiens) (UniProt Q9H255)
T2 sequence (whole entry): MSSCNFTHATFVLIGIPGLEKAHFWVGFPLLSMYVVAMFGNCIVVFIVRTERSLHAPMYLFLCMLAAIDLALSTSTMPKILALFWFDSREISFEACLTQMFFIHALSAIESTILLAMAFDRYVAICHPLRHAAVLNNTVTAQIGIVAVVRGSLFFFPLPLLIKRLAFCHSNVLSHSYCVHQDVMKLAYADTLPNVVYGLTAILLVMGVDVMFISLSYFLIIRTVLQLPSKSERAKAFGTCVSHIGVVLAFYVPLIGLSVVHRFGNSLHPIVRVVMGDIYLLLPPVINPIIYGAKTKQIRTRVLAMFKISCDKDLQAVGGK
Method in brief: as §1

OR51L1 (Homo sapiens) = target: T3, OR51L1 (Homo sapiens) (UniProt Q8NGJ5)
T3 sequence (whole entry): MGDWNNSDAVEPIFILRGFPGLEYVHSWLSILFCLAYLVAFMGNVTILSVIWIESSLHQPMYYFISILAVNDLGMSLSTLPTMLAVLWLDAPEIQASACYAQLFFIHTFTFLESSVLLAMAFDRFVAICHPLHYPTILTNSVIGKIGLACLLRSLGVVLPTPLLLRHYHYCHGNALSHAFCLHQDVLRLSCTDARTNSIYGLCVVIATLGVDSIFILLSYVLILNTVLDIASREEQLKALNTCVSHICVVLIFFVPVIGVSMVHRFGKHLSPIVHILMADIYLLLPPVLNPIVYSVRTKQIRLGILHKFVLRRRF
Method in brief: as §1

OR52A1 (Homo sapiens) = target: T4, OR52A1 (Homo sapiens) (UniProt Q9UKL2)
T4 sequence (whole entry): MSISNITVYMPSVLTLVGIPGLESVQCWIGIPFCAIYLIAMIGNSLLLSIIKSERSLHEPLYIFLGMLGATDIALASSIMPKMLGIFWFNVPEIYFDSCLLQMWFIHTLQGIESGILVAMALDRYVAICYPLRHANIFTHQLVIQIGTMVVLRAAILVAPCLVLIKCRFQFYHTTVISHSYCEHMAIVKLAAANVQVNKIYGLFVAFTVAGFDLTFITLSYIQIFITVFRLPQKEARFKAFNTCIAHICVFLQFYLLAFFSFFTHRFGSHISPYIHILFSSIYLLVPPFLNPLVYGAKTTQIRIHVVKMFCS
Method in brief: as §1

SMILES | odorant receptor agonist call (OR51E1 (Homo sapiens)) | odorant receptor agonist call (OR51E2 (Homo sapiens)) | odorant receptor agonist call (OR51L1 (Homo sapiens)) | odorant receptor agonist call (OR52A1 (Homo sapiens))
O=C1Cc2ccccc2O1 | inactive | inactive | inactive | 
CCCC(C)=O | inactive | inactive | inactive | 
CC(=O)C=CC1=C(C)CCCC1(C)C |  | inactive |  | 
CC(=O)OCC=C(C)C | inactive | inactive | inactive | 
CC12CCC(CC1=O)C2(C)C (stereo not given) | inactive | inactive | inactive | 
CCC(=O)C(=O)CC | inactive | inactive | inactive | 
CCCCC(=O)O |  | inactive | inactive | 
CCC(C(=O)O)c1ccccc1 (stereo not given) | inactive | inactive | inactive | 
CCCCCC1=C(C)CCC1=O | inactive | inactive | inactive | 
CCCCCCCCO | inactive | inactive | inactive | 
CCCCCC=O | inactive | inactive | inactive | 
CCCCCCCO | inactive | inactive | inactive | 
CCCCCCCCCCO | inactive | inactive | inactive | 
CCCCCO | inactive | inactive | inactive | 
CCCCCCCCC(=O)O | active | inactive | inactive | inactive
O=c1ccc2ccccc2o1 | inactive | inactive | inactive | 
CCCCCOC(=O)CCCCC | inactive | inactive | inactive | 

SMILES | odorant receptor agonist call (OR51E1 (Homo sapiens)) | odorant receptor agonist call (OR51E2 (Homo sapiens)) | odorant receptor agonist call (OR51L1 (Homo sapiens)) | odorant receptor agonist call (OR52A1 (Homo sapiens))
O=C1CCOc2ccccc21 | inactive | inactive | inactive | 
CCCCC(C)=O | inactive | inactive | inactive | 
CCCCCCCCS | inactive | inactive | inactive | 
CCCCCCC(C)=O | inactive | inactive | inactive | 
CCCCOC(=O)C(C)OC(=O)CCC (stereo not given) | active | inactive | inactive | 
CCOC(=O)C(C)C | inactive | inactive | inactive | 
CCCCCCCCCO | inactive | inactive | inactive | 
O=C(c1ccccc1)c1ccccc1 | inactive | inactive | inactive | 
COc1cc(C(=O)O)ccc1O | inactive | inactive | inactive | 
CCCCCCCCCS | inactive | inactive | inactive | 
CCCCCCO | inactive | inactive | inactive | 
CCC(=O)O | inactive | active | inactive | 
CCCCOC=O | inactive | inactive | inactive | 
CCCCCCCC(=O)[O-].[H+] | inactive | inactive | inactive | 
C=CCOC(=O)CCCCCC | inactive | inactive | inactive | 
CCCCC(=O)CC | inactive | inactive | inactive | 
c1ccccc1 | inactive | inactive | inactive | 
